Assay results reported in ChEMBL document CHEMBL1806372, “Cytotoxic ring A-modified steroid analogues derived from Grundmann's ketone” (Eur J Med Chem, 2011).

What was measured:
Assay type in all cases: functional
OVCAR-8 = assay: Cytotoxicity against human OVCAR8 cells after 48 hrs by sulforhodamine B assay; settings: OVCAR-8, 48 h, read-out: LC50 (the source's name)
Outline: (§1)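 NCI 60 human tumour cell line panel run to the NCI protocol. GI50, TGI and LC50 come from log concentration vs % growth inhibition curves for each cell line. Lines insensitive at the top concentration are reported with ">".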

UACC-257 = assay: Cytotoxicity against human UACC257 cells after 48 hrs by sulforhodamine B assay; settings: UACC-257, 48 h, read-out: LC50 (the source's name)
MDA-MB-468 = assay: Growth inhibition of human MDA-MB-468 cells after 48 hrs by sulforhodamine B assay; settings: MDA-MB-468, 48 h
Outline: (§2)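 GI50, TGI and LC50 were derived from log concentration versus % growth inhibition curves for each cell line. GI50 is the concentration giving a 50% decrease in net cell growth. Insensitive lines are reported as greater than the highest concentration.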

LOX IMVI = assay: Cytotoxicity against human LOXIMVI cells after 48 hrs by sulforhodamine B assay; settings: read-out: LC50 (the source's name); outline: as §1
SF-268 [1] = assay: Growth inhibition of human SF268 cells after 48 hrs by sulforhodamine B assay; settings: SF-268, 48 h; outline: as §2
HOP-62 [2] = assay: Growth inhibition of human HOP62 cells after 48 hrs by sulforhodamine B assay; settings: HOP-62, 48 h
Outline: (§3)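 From log concentration versus % growth curves, GI50 (50% decrease in net growth), TGI (total growth inhibition) and LC50 (net 50% loss of initial cells) are derived for each line.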

NCI-H23 = assay: Growth inhibition of human NCI-H23 cells after 48 hrs by sulforhodamine B assay; settings: NCI-H23, 48 h; outline: as §2
HT-29 [3] = assay: Cytotoxicity against human HT-29 cells after 48 hrs by sulforhodamine B assay; settings: HT-29, 48 h, read-out: LC50 (the source's name); outline: as §1
Malme-3M [4] = assay: Growth inhibition of human MALME-3M cells after 48 hrs by sulforhodamine B assay; outline: as §2
T47D [5] = assay: Cytotoxicity against human T47D cells after 48 hrs by sulforhodamine B assay; settings: read-out: LC50 (the source's name)
DU-145 [6] = assay: Cytotoxicity against human DU145 cells after 48 hrs by sulforhodamine B assay; settings: DU-145, 48 h, read-out: LC50 (the source's name); outline: as §1
PC-3 = assay: Cytotoxicity against human PC3 cells after 48 hrs by sulforhodamine B assay; settings: PC-3, 48 h, read-out: LC50 (the source's name); outline: as §1
HOP-62 [7] = assay: Cytotoxicity against human HOP62 cells after 48 hrs by sulforhodamine B assay; settings: HOP-62, 48 h, read-out: LC50 (the source's name); outline: as §1
SW-620 [8] = assay: Growth inhibition of human SW620 cells after 48 hrs by sulforhodamine B assay; settings: SW-620, 48 h
Outline: (§4)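 NCI 60-cell panel five-dose assay. GI50, TGI and LC50 are derived from log concentration versus % growth inhibition curves. Cell lines insensitive at the top concentration are given a ">" prefix.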

SR = assay: Cytotoxicity against human SR cells after 48 hrs by sulforhodamine B assay; settings: read-out: LC50 (the source's name)
TK-10 = assay: Cytotoxicity against human TK10 cells after 48 hrs by sulforhodamine B assay; settings: TK-10, 48 h, read-out: LC50 (the source's name)
NCI-H226 = assay: Cytotoxicity against human NCI-H226 cells after 48 hrs by sulforhodamine B assay; settings: NCI-H226, 48 h, read-out: LC50 (the source's name); outline: as §1
SW-620 [9] = assay: Cytotoxicity against human SW620 cells after 48 hrs by sulforhodamine B assay; settings: SW-620, 48 h, read-out: LC50 (the source's name)
SN12C = assay: Cytotoxicity against human SN12C cells after 48 hrs by sulforhodamine B assay; settings: read-out: LC50 (the source's name); outline: as §1
EKVX = assay: Growth inhibition of human EKVX cells after 48 hrs by sulforhodamine B assay; outline: as §3
HCC 2998 [10] = assay: Cytotoxicity against human HCC2998 cells after 48 hrs by sulforhodamine B assay; settings: HCC 2998, 48 h, read-out: LC50 (the source's name); outline: as §1
NCI/ADR-RES = assay: Cytotoxicity against human NCI/ADR-RES cells after 48 hrs by sulforhodamine B assay; settings: read-out: LC50 (the source's name); outline: as §1
K562 = assay: Growth inhibition of human K562 cells after 48 hrs by sulforhodamine B assay; settings: K562, 48 h; outline: as §3
MDA-MB-435 = assay: Cytotoxicity against human MDA-MB-435 cells after 48 hrs by sulforhodamine B assay; settings: MDA-MB-435, 48 h, read-out: LC50 (the source's name); outline: as §1
HT-29 [11] = assay: Growth inhibition of human HT-29 cells after 48 hrs by sulforhodamine B assay; settings: HT-29, 48 h; outline: as §3
HL-60(TB) = assay: Growth inhibition of human HL-60(TB) cells after 48 hrs by sulforhodamine B assay; settings: HL-60, 48 h
OVCAR-4 = assay: Growth inhibition of human OVCAR4 cells after 48 hrs by sulforhodamine B assay; settings: OVCAR-4, 48 h; outline: as §2
DU-145 [12] = assay: Growth inhibition of human DU145 cells after 48 hrs by sulforhodamine B assay; settings: DU-145, 48 h; outline: as §3
U-251 = assay: Growth inhibition of human U251 cells after 48 hrs by sulforhodamine B assay; settings: U-251, 48 h; outline: as §4
NCI-H322M = assay: Cytotoxicity against human NCI-H322M cells after 48 hrs by sulforhodamine B assay; settings: read-out: LC50 (the source's name); outline: as §1
SF-268 [13] = assay: Cytotoxicity against human SF268 cells after 48 hrs by sulforhodamine B assay; settings: SF-268, 48 h, read-out: LC50 (the source's name); outline: as §1
A498 = assay: Growth inhibition of human A498 cells after 48 hrs by sulforhodamine B assay; settings: A498, 48 h; outline: as §3
NCI-H522 = assay: Cytotoxicity against human NCI-H522 cells after 48 hrs by sulforhodamine B assay; settings: NCI-H522, 48 h, read-out: LC50 (the source's name); outline: as §1
Malme-3M [14] = assay: Cytotoxicity against human MALME-3M cells after 48 hrs by sulforhodamine B assay; settings: read-out: LC50 (the source's name); outline: as §1
HCC 2998 [15] = assay: Growth inhibition of human HCC2998 cells after 48 hrs by sulforhodamine B assay; settings: HCC 2998, 48 h; outline: as §3
T47D [16] = assay: Growth inhibition of human T47D cells after 48 hrs by sulforhodamine B assay; outline: as §4
HCT-15 = assay: Growth inhibition of human HCT15 cells after 48 hrs by sulforhodamine B assay; settings: HCT-15, 48 h; outline: as §3
NCI-H460 = assay: Cytotoxicity against human NCI-H460 cells after 48 hrs by sulforhodamine B assay; settings: NCI-H460, 48 h, read-out: LC50 (the source's name); outline: as §1

Q: `CC(C)CCC[C@@H](C)[C@H]1CC[C@H]2C3=CCn4c(=O)ccc(=O)n4[C@@H]3CC[C@]12C` was tested. Which CC50 (OVCAR-8) did it give?
A: > 100 µM

Q: And the CC50 (UACC-257)?
A: 4.32 µM

Q: And the GI50 (MDA-MB-468)?
A: 0.628 µM

Q: And the TGI (MDA-MB-468)?
A: 2.56 µM

Q: And the CC50 (LOX IMVI)?
A: 3.52 µM

Q: What about the GI50 (SF-268 [1]) of the same compound?
A: 1.46 µM

Q: What about the TGI (SF-268 [1]) of the same compound?
A: 2.88 µM

Q: What about the GI50 (HOP-62 [2]) of the same compound?
A: 1.33 µM

Q: And the TGI (HOP-62 [2])?
A: 2.67 µM

Q: And the GI50 (NCI-H23)?
A: 1.42 µM

Q: What about the TGI (NCI-H23) of the same compound?
A: 3.58 µM

Q: What about the CC50 (HT-29 [3]) of the same compound?
A: 5.51 µM

Q: What about the GI50 (Malme-3M [4]) of the same compound?
A: 1.44 µM

Q: What about the TGI (Malme-3M [4]) of the same compound?
A: 3.03 µM

Q: And the CC50 (T47D [5])?
A: 6.29 µM

Q: What about the CC50 (DU-145 [6]) of the same compound?
A: 4.89 µM

Q: What about the CC50 (PC-3) of the same compound?
A: 4.83 µM

Q: What about the CC50 (HOP-62 [7]) of the same compound?
A: 5.33 µM

Q: And the GI50 (SW-620 [8])?
A: 0.375 µM

Q: And the TGI (SW-620 [8])?
A: 1.36 µM

Q: What about the CC50 (SR) of the same compound?
A: > 100 µM

Q: What about the CC50 (TK-10) of the same compound?
A: 3.6 µM

Q: And the CC50 (NCI-H226)?
A: 8.33 µM

Q: And the CC50 (SW-620 [9])?
A: 5.33 µM

Q: What about the CC50 (SN12C) of the same compound?
A: 5.28 µM

Q: And the GI50 (EKVX)?
A: 1.03 µM

Q: What about the TGI (EKVX) of the same compound?
A: 2.75 µM

Q: And the CC50 (HCC 2998 [10])?
A: 4.99 µM

Q: And the CC50 (NCI/ADR-RES)?
A: 2.28 µM

Q: What about the GI50 (K562) of the same compound?
A: 0.309 µM

Q: What about the TGI (K562) of the same compound?
A: 2.02 µM

Q: And the CC50 (MDA-MB-435)?
A: 7.68 µM

Q: What about the GI50 (HT-29 [11]) of the same compound?
A: 0.616 µM

Q: What about the TGI (HT-29 [11]) of the same compound?
A: 2.07 µM

Q: What about the GI50 (HL-60(TB)) of the same compound?
A: 0.113 µM

Q: What about the TGI (HL-60(TB)) of the same compound?
A: 0.49 µM

Q: And the GI50 (OVCAR-4)?
A: 0.686 µM

Q: What about the TGI (OVCAR-4) of the same compound?
A: 2.11 µM

Q: And the GI50 (DU-145 [12])?
A: 1.04 µM

Q: And the TGI (DU-145 [12])?
A: 2.26 µM

Q: What about the GI50 (U-251) of the same compound?
A: 0.438 µM

Q: And the TGI (U-251)?
A: 1.59 µM

Q: And the CC50 (NCI-H322M)?
A: 5.84 µM

Q: And the CC50 (SF-268 [13])?
A: 5.7 µM

Q: What about the GI50 (A498) of the same compound?
A: 1.06 µM

Q: And the TGI (A498)?
A: 2.27 µM

Q: What about the CC50 (NCI-H522) of the same compound?
A: 1.54 µM

Q: And the CC50 (Malme-3M [14])?
A: 6.38 µM

Q: And the GI50 (HCC 2998 [15])?
A: 0.431 µM

Q: What about the TGI (HCC 2998 [15]) of the same compound?
A: 1.64 µM

Q: What about the GI50 (T47D [16]) of the same compound?
A: 0.255 µM

Q: And the TGI (T47D [16])?
A: 1.62 µM

Q: And the GI50 (HCT-15)?
A: 0.418 µM

Q: And the TGI (HCT-15)?
A: 2.22 µM

Q: And the CC50 (NCI-H460)?
A: 5.73 µM
